Experimental data from ChEMBL document CHEMBL1153610, “Synthesis and antiprotozoal activities of dicationic bis(phenoxymethyl)benzenes, bis(phenoxymethyl)naphthalenes, and bis(benzyloxy)naphthalenes” (Eur J Med Chem, 2009).
Active and inactive are the calls of the source. The rule behind the calls is not given here.

Key:
[1] = Selectivity index, ratio of IC50 for rat L6 cells to IC50 for Trypanosoma brucei rhodesiense STIB900; type: toxicity, cell-based; conditions: read-out: Ratio IC50
[2] = test system: Trypanosoma brucei rhodesiense; assay: Antitrypanosomal activity against Trypanosoma brucei rhodesiense STIB900; type: functional, organism-based
[3] = Selectivity index, ratio of IC50 for rat L6 cells to IC50 for Leishmania donovani MHOM/SD/62/1S-CL2D amastigotes; type: toxicity, cell-based; conditions: read-out: Ratio IC50
[4] = test system: L6; assay: Cytotoxicity against rat L6 cells; type: cell-based
How it was run: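 Rat L6 myoblasts served as the cytotoxicity measure. IC50 is the average of duplicate determinations.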

[5] = test system: Plasmodium falciparum; assay: Antimalarial activity against chloroquine-resistant Plasmodium falciparum K1; type: functional, organism-based
[6] = test system: Leishmania donovani; assay: Antileishmanial activity against Leishmania donovani MHOM/SD/62/1S-CL2D amastigotes; type: functional, organism-based
How it was run: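 IC50 taken as the average of duplicate determinations against L. donovani.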

[7] = Selectivity index, ratio of IC50 for rat L6 cells to IC50 for chloroquine-resistant Plasmodium falciparum K1; type: toxicity, cell-based; conditions: read-out: Ratio IC50
[8] = test system: Trypanosoma brucei rhodesiense; assay: Antitrypanosomal activity against Trypanosoma brucei rhodesiense STIB900 infected NMRI mouse assessed mean survival time at 20 mg/kg, ip dosed for 4 days; type: functional; conditions: route intraperitoneal
[9] = test system: Trypanosoma brucei rhodesiense; assay: Antitrypanosomal activity against Trypanosoma brucei rhodesiense STIB900 infected NMRI mouse assessed as infection cure rate at 20 mg/kg, ip dosed for 4 days; type: functional, organism-based; design: dose 20 mg/kg
How it was run: (§1)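 Mice infected with T. b. rhodesiense STIB900 were dosed intraperitoneally once daily for 4 days. Outcome was scored as cured/infected animals out of groups of four, plus mean survival days post infection for mice showing parasitemia relapse.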

[10] = test system: Trypanosoma brucei rhodesiense; assay: Antitrypanosomal activity against Trypanosoma brucei rhodesiense STIB900 infected NMRI mouse assessed mean survival time at 10 mg/kg, ip dosed for 4 days; type: functional; conditions: route intraperitoneal
[11] = test system: Trypanosoma brucei rhodesiense; assay: Antitrypanosomal activity against Trypanosoma brucei rhodesiense STIB900 infected NMRI mouse assessed mean survival time at 5 mg/kg, ip dosed for 4 days; type: functional; conditions: route intraperitoneal
[12] = test system: Trypanosoma brucei rhodesiense; assay: Antitrypanosomal activity against Trypanosoma brucei rhodesiense STIB900 infected NMRI mouse assessed as infection cure rate at 5 mg/kg, ip dosed for 4 days; type: functional, organism-based; design: dose 5 mg/kg; how it was run: as §1
[13] = test system: Mus musculus; assay: Toxicity in ip dosed NMRI mouse infected with Trypanosoma brucei rhodesiense STIB900; type: organism-based; conditions: in vivo
[14] = test system: Trypanosoma brucei rhodesiense; assay: Antitrypanosomal activity against Trypanosoma brucei rhodesiense STIB900 infected NMRI mouse assessed mean survival time at 100 mg/kg, po dosed for 4 days; type: functional
[15] = test system: Trypanosoma brucei rhodesiense; assay: Antitrypanosomal activity against Trypanosoma brucei rhodesiense STIB900 infected NMRI mouse assessed as infection cure rate at 100 mg/kg, po dosed for 4 days; type: functional, organism-based; design: dose 100 mg/kg
How it was run: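 Mice infected with T. b. rhodesiense STIB900 received oral doses once daily for 4 days. Cure was scored as cured/infected animals, with mean survival days post infection for relapsing mice.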

Row | Compound | selectivity ratio [1] | IC50 [2] | selectivity ratio [3] | IC50 [4] | IC50 [5] | IC50 [6] | selectivity ratio [7] | Survival [8] | Activity [9] | Survival [10] | Survival [11] | Activity [12] | Activity [13] | Survival [14] | Activity [15]
1 | CC(C)NC(=N)c1cccc(OCc2ccccc2COc2cccc(C(=N)NC(C)C)c2)c1 | > 126 | 1.28 µM | < 5.41 | > 162 µM | 0.111 µM | > 30 µM | > 1470 |  |  |  |  |  |  |  | 
2 | N=C(N)c1cccc(OCc2ccc(COc3cccc(C(=N)N)c3)cc2)c1 | 103 | 0.0778 µM | < 0.0401 | 8.02 µM | 0.0677 µM | > 200 µM | 119 | 19.5 days | inactive |  |  |  |  |  | 
3 | c1ccc(COc2ccc(C3=NCCN3)cc2)c(COc2ccc(C3=NCCN3)cc2)c1 | 168 | 0.647 µM | 29.8 | 109 µM | 0.0104 µM | 3.66 µM | 10500 |  |  |  |  |  |  |  | 
4 | N=C(N)c1ccc(OCc2cccc(COc3ccc(C(=N)N)cc3)c2)cc1 | 4350 | 0.0021 µM | 2.8 | 9.14 µM | 0.0256 µM | 3.26 µM | 357 |  |  | >35.5 days |  |  |  |  | 
5 | c1cc(OCc2ccccc2COc2cccc(C3=NCCN3)c2)cc(C2=NCCN2)c1 | 2.75 | 24.2 µM | < 0.665 | 66.5 µM | 0.362 µM | > 100 µM | 184 |  |  |  |  |  |  |  | 
6 | N=C(N)c1ccc(OCc2ccc(COc3ccc(C(=N)N)cc3)cc2)cc1 | 600 | 0.0207 µM | 9.4 | 12.4 µM | 0.064 µM | 1.32 µM | 194 | 32 days | inactive |  |  |  |  |  | 
7 | N=C(N)c1ccc(OCc2cc(COc3ccc(C(=N)N)cc3)c3ccccc3c2)cc1 | 212 | 0.325 µM |  | 68.8 µM | 0.0551 µM |  | 1250 | 12 days | inactive |  |  |  |  |  | 
8 | N=C(N)c1cccc(OCc2cccc(COc3cccc(C(=N)N)c3)c2)c1 | 1360 | 0.0473 µM |  | 64.2 µM | 0.0191 µM |  | 3360 |  |  |  | 17 days | inactive |  |  | 
9 | N=C(N)c1cccc(OCc2ccccc2COc2cccc(C(=N)N)c2)c1 | 602 | 0.14 µM | 15.4 | 84.6 µM | 0.109 µM | 5.5 µM | 775 |  |  | >27.3 days |  |  | Toxic |  | 
10 | N=C(N)c1ccc(OCc2ccc(COc3ccc(C(=N)N)cc3)c3ccccc23)cc1 | 121 | 0.234 µM |  | 28.3 µM | 0.126 µM |  | 224 |  |  |  |  |  |  |  | 
11 | CC(C)NC(=N)c1ccc(OCc2ccc(COc3ccc(C(=N)NC(C)C)cc3)c3ccccc23)cc1 | 134 | 0.313 µM | 4.29 | 41.8 µM | 0.0669 µM | 9.73 µM | 625 |  |  |  |  |  |  |  | 
12 | c1cc(COc2ccc(C3=NCCN3)cc2)ccc1COc1ccc(C2=NCCN2)cc1 | 79.5 | 0.38 µM | 15.9 | 30.2 µM | 0.018 µM | 1.9 µM | 1680 | 15 days | inactive |  |  |  |  |  | 
13 | N=C(N)c1ccc(OCCCCCOc2ccc(C(=N)N)cc2)cc1 [PENTAMIDINE] |  |  |  |  |  |  |  | 42.8 days | inactive |  |  |  |  |  | 
14 | CC(C)NC(=N)c1cccc(OCc2ccc(COc3cccc(C(=N)NC(C)C)c3)cc2)c1 | 72.4 | 1.2 µM | 5.89 | 87 µM | 0.0474 µM | 14.8 µM | 1830 |  |  |  |  |  |  |  | 
15 | c1cc(COc2ccc(C3=NCCN3)cc2)cc(COc2ccc(C3=NCCN3)cc2)c1 | 2670 | 0.0462 µM | 30.9 | 123 µM | 0.018 µM | 3.99 µM | 6860 | 22.8 days | inactive |  |  |  |  |  | 
16 | N=C(N)c1ccc(OCc2ccccc2COc2ccc(C(=N)N)cc2)cc1 | 209 | 0.144 µM | 7.87 | 30.1 µM | 0.153 µM | 3.82 µM | 197 | 13.5 days | inactive |  |  |  |  |  | 
17 | N=C(N)c1ccc(COc2ccc3cc(OCc4ccc(C(=N)N)cc4)ccc3c2)cc1 |  | 2.36 µM |  | 19.3 µM |  | 7.12 µM |  |  |  |  |  |  |  |  | 
18 | CC(C)NC(=N)c1ccc(OCc2ccccc2COc2ccc(C(=N)NC(C)C)cc2)cc1 | 97 | 1.68 µM | 14 | 163 µM | 0.0109 µM | 11.7 µM | 15000 |  |  |  |  |  |  |  | 
19 | N=C(NO)c1cccc(OCc2cccc(COc3cccc(C(=N)NO)c3)c2)c1 | 1.12 | 7.71 µM | < 0.172 | 8.6 µM | 2.09 µM | > 50 µM | 4.12 |  |  |  |  |  |  | 14.5 days | inactive
20 | CONC(=N)c1ccc(OCc2cccc(COc3ccc(C(=N)NOC)cc3)c2)cc1 | > 1.11 | 30.4 µM | < 0.336 | > 33.6 µM | > 9.72 µM | > 100 µM | > 3.46 |  |  |  |  |  |  | 6 days | inactive
21 | N=C(N)c1ccc(-c2ccc(-c3ccc(C(=N)N)cc3)o2)cc1 [FURAMIDINE] |  | 0.0032 µM |  |  |  |  |  |  |  |  |  |  |  |  | 
22 | CC(C)NC(=N)c1ccc(OCc2ccc(COc3ccc(C(=N)NC(C)C)cc3)cc2)cc1 | > 2230 | 0.0748 µM | > 20.9 | > 167 µM | 0.017 µM | 7.99 µM | > 9820 |  |  |  | 17 days | inactive | Toxic |  | 
23 | N=C(NO)c1ccc(OCc2cccc(COc3ccc(C(=N)NO)cc3)c2)cc1 | < 0.104 | > 62.6 µM | < 0.0653 | 6.53 µM | > 10.4 µM | > 100 µM | < 0.628 |  |  |  |  |  |  | >38.3 days | 
24 | c1cc(OCc2ccc(COc3cccc(C4=NCCN4)c3)cc2)cc(C2=NCCN2)c1 | 13.9 | 1.42 µM | < 0.099 | 19.8 µM | 0.113 µM | > 200 µM | 175 |  |  |  |  |  |  |  | 
